# Source: ChEMBL document CHEMBL3244161, “Azabicycloalkanes as analgetics. 3. Structure-activity relationships of 1-phenyl-6-azabicyclo[3.2.1]octanes and absolute stereochemistry of (+)-1-(3-hydroxyphenyl)-6-methyl-6-azabicyclo[3.2.1]octane and its 7-endo-methyl derivative” (J Med Chem, 1977)
# The source made the active and inactive calls. The calls are words filed in the database; no cut-off is given here.
# Columns and labels:
# [1] = test system: Rhesus monkey; experiment: Narcotic antagonist activity in morphine-dependent rhesus monkey assessed as mild to moderate abstinence at 3 to 12 mg/kg; type: functional, organism-based; conditions: Macaca mulatta
# Procedure, shortened: (§1)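 Compound given to nonwithdrawn morphine-dependent monkeys; scored as precipitation of abstinence syndrome, with severity graded from mild to severe over the stated dose range.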
# [2] = test system: Mus musculus; experiment: Analgesic activity in sc dosed mouse by hot-plate method; type: functional; conditions: Mus musculus, sc; read-out: ED50
# [3] = test system: Rhesus monkey; experiment: Suppression of abstinence syndrome in morphine-dependent rhesus monkey at 6 mg/kg; type: functional, organism-based; parameters: dose 6 mg/kg; conditions: Macaca mulatta
# [4] = test system: Oryctolagus cuniculus; experiment: Narcotic antagonist activity in iv dosed rabbit assessed as inhibition of morphine-induced respiratory depression; type: functional
# Procedure, shortened: (§2)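 Rabbits given test compound iv; read-out is antagonism of morphine-induced respiratory depression; expressed as AD50 in mg/kg or as % antagonism at a fixed dose.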
# [5] = test system: Mus musculus; experiment: Analgesic activity in sc dosed mouse assessed as inhibition of AcOH-induced writhing; type: functional
# [6] = Acute toxicity in sc dosed mouse; type: organism-based; conditions: in vivo
# [7] = test system: Mus musculus; experiment: Analgesic activity in sc dosed mouse assessed as time duration of activity by hot-plate method; type: functional
# [8] = test system: Rhesus monkey; experiment: Suppression of abstinence syndrome in morphine-dependent rhesus monkey at 10 mg/kg; type: functional, organism-based; parameters: dose 10 mg/kg; conditions: Macaca mulatta
# [9] = test system: Rhesus monkey; experiment: Narcotic antagonist activity in morphine-dependent rhesus monkey assessed as mild to moderate abstinence at 5 to 20 mg/kg; type: functional, organism-based; conditions: Macaca mulatta; procedure, shortened: as §1
# [10] = test system: Mus musculus; experiment: Analgesic activity in mouse assessed as inhibition of AcOH-induced writhing up to 22.5 mg/kg, sc; type: functional, organism-based; parameters: dose 22.5 mg/kg
# [11] = test system: Oryctolagus cuniculus; experiment: Narcotic antagonist activity in rabbit assessed as inhibition of morphine-induced respiratory depression at 5 mg/kg, iv; type: functional; procedure, shortened: as §2
# [12] = test system: Rhesus monkey; experiment: Suppression of abstinence syndrome in morphine-dependent rhesus monkey at 1.5 mg/kg; type: functional, organism-based; parameters: dose 1.5 mg/kg; conditions: Macaca mulatta
# [13] = test system: Rhesus monkey; experiment: Narcotic antagonist activity in morphine-dependent rhesus monkey assessed as moderate to severe abstinence at 1.5 to 12 mg/kg; type: functional, organism-based; conditions: Macaca mulatta; procedure, shortened: as §1
# [14] = test system: Mus musculus; experiment: Analgesic activity in mouse by hot-plate method up to 100 mg/kg, sc; type: functional, organism-based; parameters: dose 100 mg/kg
# [15] = test system: Rhesus monkey; experiment: Narcotic antagonist activity in morphine-dependent rhesus monkey assessed as mild to severe abstinence at 2.5 to 20 mg/kg; type: functional, organism-based; conditions: Macaca mulatta; procedure, shortened: as §1
# [16] = test system: Rhesus monkey; experiment: Suppression of abstinence syndrome in morphine-dependent rhesus monkey at 5 mg/kg; type: functional, organism-based; parameters: dose 5 mg/kg; conditions: Macaca mulatta
# [17] = test system: Rhesus monkey; experiment: Narcotic antagonist activity in morphine-dependent rhesus monkey assessed as precipitation of abstinence up to 8 mg/kg; type: functional, organism-based; parameters: dose 8 mg/kg; conditions: Macaca mulatta; procedure, shortened: as §1
# [18] = test system: Rhesus monkey; experiment: Suppression of abstinence syndrome in morphine-dependent rhesus monkey at 8 mg/kg; type: functional, organism-based; parameters: dose 8 mg/kg; conditions: Macaca mulatta
# [19] = test system: Mus musculus; experiment: Analgesic activity in mouse assessed as inhibition of AcOH-induced writhing up to 10 mg/kg, sc; type: functional, organism-based; parameters: dose 10 mg/kg
# [20] = test system: Rhesus monkey; experiment: Suppression of abstinence syndrome in morphine-dependent rhesus monkey up to 16 mg/kg; type: functional, organism-based; parameters: dose 16 mg/kg; conditions: Macaca mulatta
# [21] = test system: Rhesus monkey; experiment: Narcotic antagonist activity in morphine-dependent rhesus monkey assessed as mild to severe abstinence at 2 mg/kg; type: functional, organism-based; parameters: dose 2 mg/kg; conditions: Macaca mulatta; procedure, shortened: as §1
# [22] = Mus musculus, sc, read-out: ED50
Compound,ED50 [2] [mg/kg],AD50 [4] [mg/kg],"ED50 [5, 22] [mg/kg]",LD50 [6] [mg/kg],Activity [10],also measured
CN1C[C@]2(c3cccc(O)c3)CCC[C@H]1C2,3.6,4.1,3.7,90.7,,Activity [1]: Active; Activity [3]: inactive; Time [7]: 140 min
CN1C[C@@]2(c3cccc(O)c3)CCC[C@@H]1C2,20,,,156,inactive,Activity [8]: inactive; Activity [9]: Active; inhibition in vivo at 5 mg/kg [11]: 41%
Br.C[C@H]1N(C)[C@H]2CCC[C@]1(c1cccc(O)c1)C2,2.9,,1.2,123,,Activity [12]: inactive; Activity [13]: Active; inhibition in vivo at 5 mg/kg [11]: 42%; Time [7]: 148.6 min
Br.C[C@@H]1N(C)[C@@H]2CCC[C@@]1(c1cccc(O)c1)C2,,,,82.7,inactive,Activity [14]: inactive; Activity [15]: Active; Activity [16]: inactive; inhibition in vivo at 5 mg/kg [11]: 48%
CN1CC2(c3cccc(O)c3)CCCC1C2 (racemic),14.3,3.1,12.3,133,,Activity [17]: inactive; Activity [18]: inactive; Time [7]: 137 min
CC1N(C)C2CCCC1(c1ccccc1)C2.Cl (racemic),20,,20,> 30,,Activity [8]: inactive
Br.CC1N(C)C2CCCC1(c1ccc(O)c(O)c1)C2 (racemic),,,,> 10,,Activity [19]: inactive
CC(=O)Oc1cccc(C23CCCC(C2)N(C)C3C)c1.Cl (racemic),3.5,,,123,,ED50 [5]: 2.9 mg/kg
Br.CCC1N(C)C2CCCC1(c1cccc(OC(C)=O)c1)C2 (racemic),9.9,,10.1,55.1,,
Br.CCC(=O)Oc1cccc(C23CCCC(C2)N(C)C3C)c1 (racemic),9.9,,2.3,114,,
O=C(O)C(=O)O.c1ccc(C23CCCC(C2)N(CC2CC2)C3)cc1 (racemic),,,,> 30,inactive,inhibition in vivo at 5 mg/kg [11]: 41%
C=CCN1CC2(c3ccccc3)CCCC1C2.O=C(O)C(=O)O (racemic),,2.2,,> 100,inactive,
Cl.Oc1cccc(C23CCCC(C2)N(CC2CCC2)C3)c1 (racemic),,3.5,,> 30,,Activity [19]: inactive
C=CCN1CC2(c3cccc(O)c3)CCCC1C2.Cl (racemic),,1.7,,> 100,inactive,
C#CCN1CC2(c3cccc(O)c3)CCCC1C2.O=C(O)C(=O)O (racemic),,1.6,,> 100,inactive,
Cl.Oc1cccc(C23CCCC(C2)N(C/C=C/c2ccccc2)C3)c1 (racemic),,0.96,,> 100,inactive,
COc1cccc(C23CCCC(C2)N(CCCC(=O)c2ccc(F)cc2)C3)c1.Cl (racemic),4.2,,3,> 225,,Activity [20]: inactive; Activity [21]: inactive
CCCN1C2CCCC(c3cccc(O)c3)(C2)C1C.Cl (racemic),,0.03,,> 30,inactive,
CCCCN1C2CCCC(c3cccc(O)c3)(C2)C1C.Cl (racemic),,,,> 30,,Activity [19]: inactive
CCCCCN1C2CCCC(c3cccc(O)c3)(C2)C1C.Cl (racemic),,,1.5,36.7,,inhibition [11]: inactive
